ChEMBL document CHEMBL4350961, “Discovery of Pyrrolo[3,2- d]pyrimidin-4-one Derivatives as a New Class of Potent and Cell-Active Inhibitors of P300/CBP-Associated Factor Bromodomain” (J Med Chem, 2019)
pIC50: −log10 of the molar value. Active and inactive are the calls of the source. The calls are words filed in the database; no cut-off is given here.

How the values were obtained:
[1] = molecular target: LIM domain kinase 1 (Homo sapiens) (UniProt P53667); test: Inhibition of recombinant human LIMK1 (285 to 638 residues) at 10 uM using cofilin as substrate measured after 40 mins in presence of [gamma33P]ATP by scintillation counting method
[2] = molecular target: Serine/threonine-protein kinase PAK 6 (Homo sapiens) (UniProt Q9NQU5); test: Inhibition of recombinant human PAK6 (382 to end residues) at 10 uM using RRRLSFAEPG as substrate measured after 40 mins in presence of [gamma33P]ATP by scintillation counting method
Mus musculus = organism: Mus musculus; test: Inhibition of recombinant full-length mouse PI3K p110alpha/p85alpha at 10 uM using phosphatidylinositol-4, 5-bisphosphate as substrate measured after 40 mins by HTRF assay
[3] = molecular target: FKBP12A/mTOR (Homo sapiens) (UniProt P62942+P42345); test: Inhibition of recombinant full-length human mTOR/FKBP12 at 10 uM measured after 40 mins in presence of [gamma33P]ATP by scintillation counting method; type: protein-complex assay
[4] = molecular target: Dual specificity tyrosine-phosphorylation-regulated kinase 1A (Homo sapiens) (UniProt Q13627); test: Inhibition of recombinant full-length human DYRK1A at 10 uM using RRRFRPASPLRGPPK as substrate measured after 40 mins in presence of [gamma33P]ATP by scintillation counting method
[5] = molecular target: Mitogen-activated protein kinase kinase kinase 3 (Homo sapiens) (UniProt Q99759); test: Inhibition of recombinant full-length human MEKK3 at 10 uM using myelin basic protein as substrate measured after 40 mins in presence of [gamma33P]ATP by scintillation counting method
[6] = molecular target: Inhibitor of nuclear factor kappa-B kinase subunit epsilon (Homo sapiens) (UniProt Q14164); test: Inhibition of recombinant full-length human IKKepsilon at 10 uM using casein as substrate measured after 40 mins in presence of [gamma33P]ATP by scintillation counting method
[7] = molecular target: CDK9/cyclin T1 (Homo sapiens) (UniProt O60563+P50750); test: Inhibition of recombinant full length human CDK9/cyclinT1 at 10 uM using KTFCGTPEYLAPEVRREPRILSEEEQEMFRDFDYIADWC as substrate measured after 40 mins in presence of [gamma33P]ATP by scintillation counting method; type: protein-complex assay
[8] = molecular target: Protein kinase C zeta type (Homo sapiens) (UniProt Q05513); test: Inhibition of recombinant human PKCzeta (2 to end residues) at 10 uM using ERMRPRKRQGSVRRRV as substrate measured after 40 mins in presence of [gamma33P]ATP by scintillation counting method
Peregrin (Homo sapiens) = Peregrin (Homo sapiens) (UniProt P55201); test: Binding affinity to human partial length BRPF1 (E627 to G740 residues) expressed in bacterial expression system at 1 uM by BROMOscan assay
Procedure, shortened: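 BROMOscan bromodomain cross-screen run by an outside service, compound at 1 µM against 32 recombinant bromodomains. Binding given as percent of control.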

Homo sapiens [9] = organism: Homo sapiens; test: Inhibition of recombinant full-length human AURKA I31F mutant at 10 uM using LRRASLG as substrate measured after 40 mins in presence of [gamma33P]ATP by scintillation counting method
[10] = molecular target: Serine/threonine-protein kinase PLK3 (Homo sapiens) (UniProt Q9H4B4); test: Inhibition of recombinant human Plk3 (19 to 301 residues) at 10 uM using casein as substrate measured after 40 mins in presence of [gamma33P]ATP by scintillation counting method
Homo sapiens [11] = organism: Homo sapiens; test: Inhibition of recombinant human Flt4 V1128L/H1146R mutant (800 to end residues) at 10 uM using GGEEEEYFELVKKKK as substrate measured after 40 mins in presence of [gamma33P]ATP by scintillation counting method
[12] = tested on: Serine/threonine-protein kinase Nek4 (Homo sapiens), P51957 [P225A]; test: Inhibition of recombinant full-length human NEK4 P225A mutant at 10 uM using myelin basic protein as substrate measured after 40 mins in presence of [gamma33P]ATP by scintillation counting method
[13] = molecular target: CDK4/Cyclin D3 (Homo sapiens) (UniProt P11802+P30281); test: Inhibition of recombinant full-length human CDK4/cyclinD3 at 10 uM using Rb fragment as substrate measured after 40 mins in presence of [gamma33P]ATP by scintillation counting method; type: protein-complex assay
[14] = molecular target: NUAK family SNF1-like kinase 2 (Homo sapiens) (UniProt Q9H093); test: Inhibition of recombinant full-length human NUAK2 at 10 uM using KKKVSRSGLYRSPSMPENLNRPR as substrate measured after 40 mins in presence of [gamma33P]ATP by scintillation counting method
[15] = molecular target: Serine/threonine-protein kinase 32C (Homo sapiens) (UniProt Q86UX6); test: Inhibition of recombinant full-length human STK32C at 10 uM using casein as substrate measured after 120 mins in presence of [gamma33P]ATP by scintillation counting method
[16] = molecular target: Phosphatidylinositol 4-phosphate 5-kinase type-1 alpha (Homo sapiens) (UniProt Q99755); test: Inhibition of recombinant full-length human PIP5K1alpha at 10 uM using phosphatidylinositol 4-phosphate as substrate measured after 40 mins by HTRF assay
[17] = molecular target: Serine/threonine-protein kinase PAK 5 (Homo sapiens) (UniProt Q9P286); test: Inhibition of recombinant human PAK5 (425 to end residues) at 10 uM using RRRLSFAEPG as substrate measured after 40 mins in presence of [gamma33P]ATP by scintillation counting method
[18] = molecular target: Ephrin type-A receptor 7 (Homo sapiens) (UniProt Q15375); test: Inhibition of recombinant human EphA7 (613 to 909 residues) at 10 uM using KTFCGTPEYLAPEVRREPRILSEEEQEMFRDFDYIADWC as substrate measured after 40 mins in presence of [gamma33P]ATP by scintillation counting method
[19] = molecular target: BMP-2-inducible protein kinase (Homo sapiens) (UniProt Q9NSY1); test: Inhibition of recombinant human BIKepsilon at 10 uM using peptide substrate measured after 120 mins in presence of [gamma33P]ATP by scintillation counting method
Homo sapiens [20] = organism: Homo sapiens; test: Inhibition of recombinant human PRAK R291E mutant at 10 uM using KKLRRTLSVA as substrate measured after 40 mins in presence of [gamma33P]ATP by scintillation counting method
[21] = molecular target: Death-associated protein kinase 2 (Homo sapiens) (UniProt Q9UIK4); test: Inhibition of recombinant full-length human DAPK2 at 10 uM using calmodulin as substrate measured after 40 mins in presence of [gamma33P]ATP by scintillation counting method
[22] = molecular target: Histone acetyltransferase KAT2B (Homo sapiens, UniProt Q92831); test: Inhibition of biotinylated peptide binding to human GST-tagged PCAF bromodomain expressed in Escherichia coli Rosetta (DE3) measured after 15 hrs by HTRF assay
[23] = molecular target: Leucine-rich repeat serine/threonine-protein kinase 2 (Homo sapiens) (UniProt Q5S007); test: Inhibition of recombinant human LRRK2 (970 to end residues) at 10 uM using RLGRDKYKTLRQIRQ as substrate measured after 40 mins in presence of [gamma33P]ATP by scintillation counting method

Sequence of Death-associated protein kinase 2 (Homo sapiens) (Q9UIK4 whole entry, looked up): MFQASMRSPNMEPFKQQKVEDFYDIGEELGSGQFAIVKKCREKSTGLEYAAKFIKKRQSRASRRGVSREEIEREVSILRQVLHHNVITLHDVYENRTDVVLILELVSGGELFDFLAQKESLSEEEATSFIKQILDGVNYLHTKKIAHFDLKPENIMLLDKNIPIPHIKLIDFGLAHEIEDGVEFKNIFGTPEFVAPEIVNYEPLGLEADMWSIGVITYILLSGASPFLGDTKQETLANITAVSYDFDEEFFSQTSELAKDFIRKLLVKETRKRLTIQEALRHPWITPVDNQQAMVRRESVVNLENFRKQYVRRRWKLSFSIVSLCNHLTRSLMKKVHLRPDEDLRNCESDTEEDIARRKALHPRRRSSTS
Sequence of BMP-2-inducible protein kinase (Homo sapiens) (Q9NSY1 whole entry, looked up): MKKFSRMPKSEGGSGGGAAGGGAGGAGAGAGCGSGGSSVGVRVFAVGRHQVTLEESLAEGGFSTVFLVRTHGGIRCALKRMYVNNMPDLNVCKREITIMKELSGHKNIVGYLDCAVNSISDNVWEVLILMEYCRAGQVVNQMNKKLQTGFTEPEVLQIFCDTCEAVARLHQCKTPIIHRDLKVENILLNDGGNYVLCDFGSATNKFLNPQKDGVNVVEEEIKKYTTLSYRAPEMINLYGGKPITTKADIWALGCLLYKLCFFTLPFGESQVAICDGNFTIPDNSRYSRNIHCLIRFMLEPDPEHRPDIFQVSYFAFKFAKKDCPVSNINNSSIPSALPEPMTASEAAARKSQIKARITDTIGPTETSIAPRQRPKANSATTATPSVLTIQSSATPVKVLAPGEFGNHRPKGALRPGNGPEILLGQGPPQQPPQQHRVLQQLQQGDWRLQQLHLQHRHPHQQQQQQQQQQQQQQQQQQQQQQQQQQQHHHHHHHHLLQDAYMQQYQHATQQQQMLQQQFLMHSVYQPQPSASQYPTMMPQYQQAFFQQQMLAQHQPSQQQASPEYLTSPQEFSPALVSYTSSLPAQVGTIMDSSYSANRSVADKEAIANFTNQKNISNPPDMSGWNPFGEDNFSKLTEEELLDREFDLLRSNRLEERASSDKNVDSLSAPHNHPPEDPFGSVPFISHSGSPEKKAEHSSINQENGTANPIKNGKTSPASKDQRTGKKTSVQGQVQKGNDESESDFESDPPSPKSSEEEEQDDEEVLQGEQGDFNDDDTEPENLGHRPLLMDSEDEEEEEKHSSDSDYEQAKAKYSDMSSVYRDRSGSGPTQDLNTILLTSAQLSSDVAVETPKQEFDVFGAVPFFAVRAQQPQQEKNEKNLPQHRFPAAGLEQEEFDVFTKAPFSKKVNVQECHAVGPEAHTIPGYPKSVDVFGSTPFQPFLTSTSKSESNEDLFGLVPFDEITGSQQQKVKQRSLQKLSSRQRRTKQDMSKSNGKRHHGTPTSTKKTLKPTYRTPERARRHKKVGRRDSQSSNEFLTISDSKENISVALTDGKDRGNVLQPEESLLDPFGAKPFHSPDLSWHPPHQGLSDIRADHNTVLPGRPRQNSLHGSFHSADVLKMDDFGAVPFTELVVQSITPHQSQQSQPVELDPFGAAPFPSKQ
Sequence of Mitogen-activated protein kinase kinase kinase 3 (Homo sapiens) (Q99759 whole entry): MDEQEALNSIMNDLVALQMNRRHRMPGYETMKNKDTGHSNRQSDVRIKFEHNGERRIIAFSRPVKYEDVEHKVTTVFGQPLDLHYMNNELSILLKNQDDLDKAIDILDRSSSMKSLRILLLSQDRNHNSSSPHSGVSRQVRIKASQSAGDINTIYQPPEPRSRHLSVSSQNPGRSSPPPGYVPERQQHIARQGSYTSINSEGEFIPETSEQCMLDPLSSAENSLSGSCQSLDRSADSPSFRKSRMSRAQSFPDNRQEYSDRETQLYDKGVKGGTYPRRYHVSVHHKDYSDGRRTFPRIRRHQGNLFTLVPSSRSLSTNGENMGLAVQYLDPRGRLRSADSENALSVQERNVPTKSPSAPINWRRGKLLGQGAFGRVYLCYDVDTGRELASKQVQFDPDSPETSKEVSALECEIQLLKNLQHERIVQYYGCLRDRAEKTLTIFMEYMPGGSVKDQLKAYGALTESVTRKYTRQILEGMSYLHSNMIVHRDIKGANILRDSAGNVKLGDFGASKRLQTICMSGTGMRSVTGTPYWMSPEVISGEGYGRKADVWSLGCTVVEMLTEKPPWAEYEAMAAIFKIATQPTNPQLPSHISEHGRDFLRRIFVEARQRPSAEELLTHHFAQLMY
Sequence of Peregrin (Homo sapiens) (P55201 whole entry, the tested form may be a part): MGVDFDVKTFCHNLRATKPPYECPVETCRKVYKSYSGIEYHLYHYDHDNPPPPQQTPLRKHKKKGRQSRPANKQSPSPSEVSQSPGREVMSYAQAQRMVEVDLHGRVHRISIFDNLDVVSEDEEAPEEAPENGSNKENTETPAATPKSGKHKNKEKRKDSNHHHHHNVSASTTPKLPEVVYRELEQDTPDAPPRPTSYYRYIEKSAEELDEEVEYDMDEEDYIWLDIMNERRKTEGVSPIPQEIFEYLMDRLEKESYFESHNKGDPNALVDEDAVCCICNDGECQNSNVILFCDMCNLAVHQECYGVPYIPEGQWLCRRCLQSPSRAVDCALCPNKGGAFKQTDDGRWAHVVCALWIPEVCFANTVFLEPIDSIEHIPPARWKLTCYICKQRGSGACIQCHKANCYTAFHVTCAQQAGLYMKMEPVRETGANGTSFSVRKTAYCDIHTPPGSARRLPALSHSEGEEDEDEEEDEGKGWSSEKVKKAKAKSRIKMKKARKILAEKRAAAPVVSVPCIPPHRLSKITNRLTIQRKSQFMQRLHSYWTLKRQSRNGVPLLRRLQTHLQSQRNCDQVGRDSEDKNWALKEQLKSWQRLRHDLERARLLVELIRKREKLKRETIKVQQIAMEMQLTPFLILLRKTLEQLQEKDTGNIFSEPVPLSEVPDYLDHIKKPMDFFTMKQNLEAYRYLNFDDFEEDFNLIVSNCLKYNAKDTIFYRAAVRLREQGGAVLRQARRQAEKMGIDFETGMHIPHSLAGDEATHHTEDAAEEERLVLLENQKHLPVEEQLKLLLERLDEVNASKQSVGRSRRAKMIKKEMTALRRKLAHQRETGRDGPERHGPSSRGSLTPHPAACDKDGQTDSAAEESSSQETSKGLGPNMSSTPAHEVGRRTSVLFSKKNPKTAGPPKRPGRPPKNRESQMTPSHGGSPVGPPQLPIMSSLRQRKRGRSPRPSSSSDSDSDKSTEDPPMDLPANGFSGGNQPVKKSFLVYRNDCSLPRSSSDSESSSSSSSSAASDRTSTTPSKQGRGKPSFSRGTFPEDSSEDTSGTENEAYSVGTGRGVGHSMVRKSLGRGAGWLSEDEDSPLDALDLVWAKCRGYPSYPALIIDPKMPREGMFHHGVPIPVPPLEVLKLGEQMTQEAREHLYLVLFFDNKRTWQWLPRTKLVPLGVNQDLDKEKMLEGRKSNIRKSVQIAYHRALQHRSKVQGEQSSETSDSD
Sequence of Inhibitor of nuclear factor kappa-B kinase subunit epsilon (Homo sapiens) (Q14164 whole entry): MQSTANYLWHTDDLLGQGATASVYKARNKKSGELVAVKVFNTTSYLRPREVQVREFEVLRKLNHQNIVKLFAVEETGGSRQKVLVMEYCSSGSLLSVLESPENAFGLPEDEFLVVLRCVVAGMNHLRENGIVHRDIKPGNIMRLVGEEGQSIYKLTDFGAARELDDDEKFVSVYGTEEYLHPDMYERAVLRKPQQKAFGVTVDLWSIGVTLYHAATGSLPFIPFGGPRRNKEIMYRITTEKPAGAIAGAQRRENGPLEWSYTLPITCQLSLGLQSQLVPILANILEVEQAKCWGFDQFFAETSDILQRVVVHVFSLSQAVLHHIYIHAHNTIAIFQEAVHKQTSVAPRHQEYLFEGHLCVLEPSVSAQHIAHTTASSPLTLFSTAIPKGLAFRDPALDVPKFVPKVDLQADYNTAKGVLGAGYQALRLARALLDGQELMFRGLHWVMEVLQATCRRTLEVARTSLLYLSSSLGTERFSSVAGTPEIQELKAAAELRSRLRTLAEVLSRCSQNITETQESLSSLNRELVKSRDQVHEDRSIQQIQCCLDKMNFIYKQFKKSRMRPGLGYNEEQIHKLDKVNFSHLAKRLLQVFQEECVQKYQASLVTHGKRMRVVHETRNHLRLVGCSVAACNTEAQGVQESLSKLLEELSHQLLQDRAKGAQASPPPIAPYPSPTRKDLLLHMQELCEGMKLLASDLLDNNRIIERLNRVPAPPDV
Sequence of Ephrin type-A receptor 7 (Homo sapiens) (Q15375 28-998 limits assumed): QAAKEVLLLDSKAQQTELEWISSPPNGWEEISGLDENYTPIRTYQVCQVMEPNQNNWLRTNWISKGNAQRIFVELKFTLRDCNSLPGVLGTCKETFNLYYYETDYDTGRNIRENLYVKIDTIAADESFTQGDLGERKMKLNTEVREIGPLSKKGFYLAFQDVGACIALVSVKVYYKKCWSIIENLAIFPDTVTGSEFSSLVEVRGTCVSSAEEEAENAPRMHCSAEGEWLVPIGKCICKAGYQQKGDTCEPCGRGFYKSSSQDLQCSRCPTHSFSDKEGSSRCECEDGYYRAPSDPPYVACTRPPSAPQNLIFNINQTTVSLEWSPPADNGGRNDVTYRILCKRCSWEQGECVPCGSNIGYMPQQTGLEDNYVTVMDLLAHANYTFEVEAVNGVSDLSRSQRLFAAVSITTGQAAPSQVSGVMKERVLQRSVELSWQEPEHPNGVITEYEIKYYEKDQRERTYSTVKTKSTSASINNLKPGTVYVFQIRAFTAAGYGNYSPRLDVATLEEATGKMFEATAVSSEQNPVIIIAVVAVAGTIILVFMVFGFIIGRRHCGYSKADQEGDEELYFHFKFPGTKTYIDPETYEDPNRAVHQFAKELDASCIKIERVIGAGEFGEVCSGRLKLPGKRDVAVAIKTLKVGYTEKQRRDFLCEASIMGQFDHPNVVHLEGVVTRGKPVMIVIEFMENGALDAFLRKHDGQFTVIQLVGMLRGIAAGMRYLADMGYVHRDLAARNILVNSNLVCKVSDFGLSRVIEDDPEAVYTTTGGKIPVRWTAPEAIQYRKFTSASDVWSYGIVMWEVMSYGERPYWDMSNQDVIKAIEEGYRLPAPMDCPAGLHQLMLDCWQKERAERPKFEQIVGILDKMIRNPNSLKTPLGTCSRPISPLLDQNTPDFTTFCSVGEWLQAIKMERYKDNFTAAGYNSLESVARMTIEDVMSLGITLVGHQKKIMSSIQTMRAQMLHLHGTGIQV

`CN1C[C@H](Nc2nc3cc[nH]c3c(=O)n2C)C[C@H](c2ccc3c(c2)OCCO3)C1` was tested, and the inhibition [1] was “inactive”, the inhibition [2] was “inactive” and the inhibition (Mus musculus) was “inactive”. For the same compound, the inhibition [3] was “inactive”, the inhibition [4] was “inactive” and the inhibition [5] was “inactive”. The inhibition [6] was “inactive”, the inhibition [7] was “inactive” and the inhibition [8] was “inactive”. The Activity (Peregrin (Homo sapiens)) was “Active”, the inhibition (Homo sapiens [9]) was “inactive” and the inhibition [10] was “inactive”. For the same compound, the inhibition (Homo sapiens [11]) was “inactive”, the inhibition [12] was “inactive” and the inhibition [13] was “inactive”. For the same compound, the inhibition [14] was “inactive”, the inhibition [15] was “inactive” and the inhibition [16] was “inactive”. The inhibition [17] was “inactive”, the inhibition [18] was “inactive” and the inhibition [19] was “inactive”. The inhibition (Homo sapiens [20]) was “inactive”, the inhibition [21] was “inactive” and the pIC50 [22] was 8.15. The inhibition [23] was “inactive”.
